Data: ChEMBL document CHEMBL2390927, “Design, synthesis and antimicrobial evaluation of novel benzimidazole type of Fluconazole analogues and their synergistic effects with Chloromycin, Norfloxacin and Fluconazole” (2013)
Converted amounts (≈) assume the structure as drawn.

Assays:
Staphylococcus aureus [1] = experiment: Ratio of chloromycin MIC to compound MIC for Staphylococcus aureus ATCC 6538; format: functional
Saccharomyces cerevisiae [2] = experiment: Antifungal activity against Saccharomyces cerevisiae after 24 hrs by two-fold serial dilution method; format: functional
Procedure, shortened: (§1)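 Spore suspension in sterile distilled water from one-day-old cultures on Sabouraud agar, final 1–5 × 10³ spore mL⁻¹. Compound stocks diluted in sterile RPMI 1640 as two-fold serial dilutions in microdilution plates. MIC is the lowest concentration completely inhibiting growth. Growth monitored visually and spectrophotometrically, in triplicate.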

Micrococcus luteus [3] = experiment: Antibacterial activity against Micrococcus luteus ATCC 4698 after 24 hrs by two-fold serial dilution method; format: functional; conditions: ATCC 4698, 24 h
Procedure, shortened: (§2)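 MIC taken as the lowest concentration giving complete growth inhibition, by standard two-fold serial dilution in 96-well plates following NCCLS. Stocks in DMSO, diluted in Mueller–Hinton broth. Inoculum adjusted with sterile saline to 1 × 10⁵ CFU. DMSO with inoculum and no drug served as solvent control. Growth read visually and spectrophotometrically, in triplicate.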

Staphylococcus aureus [4] = experiment: Antibacterial activity against Staphylococcus aureus ATCC 6538 after 24 hrs by two-fold serial dilution method; format: functional; conditions: ATCC 6538, 24 h
Candida [5] = experiment: Antifungal activity against Candida mycoderma after 24 hrs by two-fold serial dilution method; format: functional; procedure, shortened: as §1
Candida albicans [6] = experiment: Antifungal activity against Candida albicans ATCC 76615 after 24 hrs by two-fold serial dilution method; format: functional; conditions: ATCC 76615, 24 h; procedure, shortened: as §1
Salmonella typhi = experiment: Antibacterial activity against Bacillus typhi after 24 hrs by two-fold serial dilution method; format: functional, Salmonella enterica subsp. enterica serovar Typhi; conditions: Salmonella enterica
Procedure, shortened: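 Two-fold serial dilution in 96-well plates following NCCLS; compounds dissolved in DMSO as stocks, then diluted in Mueller-Hinton broth; bacterial suspension adjusted with sterile saline to 1 × 10⁵ CFU; MIC taken as lowest concentration completely inhibiting growth, monitored visually and spectrophotometrically; DMSO-plus-inoculum well as solvent control; triplicate.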

Escherichia coli [7] = experiment: Ratio of chloromycin MIC to compound MIC for Escherichia coli JM109; format: functional
Pseudomonas aeruginosa [8] = experiment: Ratio of chloromycin MIC to compound MIC for Pseudomonas aeruginosa ATCC 27853; format: functional
Staphylococcus aureus [9] = experiment: Ratio of norfloxacin MIC to compound MIC for Staphylococcus aureus ATCC 6538; format: functional
Cyberlindnera jadinii [10] = experiment: Antifungal activity against Candida utilis after 24 hrs by two-fold serial dilution method; format: functional; conditions: Williopsis jadinii; procedure, shortened: as §1
Staphylococcus aureus [11] = experiment: Antibacterial activity against methicillin-resistant Staphylococcus aureus N315 after 24 hrs by two-fold serial dilution method; format: functional; conditions: N315, 24 h
Escherichia coli [12] = experiment: Antibacterial activity against Escherichia coli JM109 after 24 hrs by two-fold serial dilution method; format: functional; conditions: JM109, 24 h
Bacillus subtilis [13] = experiment: Antibacterial activity against Bacillus subtilis ATCC 21216 after 24 hrs by two-fold serial dilution method; format: functional; conditions: ATCC 21216, 24 h; procedure, shortened: as §2
Bacillus [14] = experiment: Antibacterial activity against Bacillus proteus ATCC 13315 after 24 hrs by two-fold serial dilution method; format: functional; conditions: ATCC 13315, 24 h; procedure, shortened: as §2
Aspergillus flavus [15] = experiment: Antifungal activity against Aspergillus flavus after 24 hrs by two-fold serial dilution method; format: functional; procedure, shortened: as §1
Saccharomyces cerevisiae [16] = experiment: Ratio of fluconazole MIC to compound MIC for Saccharomyces cerevisiae; format: functional
Candida [17] = experiment: Ratio of fluconazole MIC to compound MIC for Candida mycoderma; format: functional
Pseudomonas aeruginosa [18] = experiment: Antibacterial activity against Pseudomonas aeruginosa ATCC 27853 after 24 hrs by two-fold serial dilution method; format: functional; conditions: ATCC 27853, 24 h; procedure, shortened: as §2
Candida [19] = experiment: Potentiation of fluconazole-induced antifungal activity against Candida mycoderma at 2 times MIC after 24 hrs by two-fold serial dilution method; format: functional
Escherichia coli [20] = experiment: Potentiation of chloromycin-induced antibacterial activity against Escherichia coli JM109 at 8 times MIC after 24 hrs by two-fold serial dilution method; format: functional
Bacillus [21] = experiment: Potentiation of norfloxacin-induced antibacterial activity against Bacillus proteus ATCC 13315 at 2 times MIC after 24 hrs by two-fold serial dilution method; format: functional
Escherichia coli [22] = experiment: Potentiation of norfloxacin-induced antibacterial activity against Escherichia coli JM109 at 4 times MIC after 24 hrs by two-fold serial dilution method; format: functional
Staphylococcus aureus [23] = experiment: Potentiation of norfloxacin-induced antibacterial activity against Staphylococcus aureus ATCC 6538 at MIC after 24 hrs by two-fold serial dilution method; format: functional
Candida albicans [24] = experiment: Potentiation of fluconazole-induced antifungal activity against Candida albicans ATCC 76615 at MIC after 24 hrs by two-fold serial dilution method; format: functional
Pseudomonas aeruginosa [25] = experiment: Potentiation of chloromycin-induced antibacterial activity against Pseudomonas aeruginosa ATCC 27853 at 4 times MIC after 24 hrs by two-fold serial dilution method; format: functional
Aspergillus flavus [26] = experiment: Potentiation of fluconazole-induced antifungal activity against Aspergillus flavus at 2 times MIC after 24 hrs by two-fold serial dilution method; format: functional
Cyberlindnera jadinii [27] = experiment: Potentiation of fluconazole-induced antifungal activity against Candida utilis at 4 times MIC after 24 hrs by two-fold serial dilution method; format: functional
Micrococcus luteus [28] = experiment: Potentiation of chloromycin-induced antibacterial activity against Micrococcus luteus ATCC 4698 at 2 times MIC after 24 hrs by two-fold serial dilution method; format: functional
Bacillus subtilis [29] = experiment: Potentiation of chloromycin-induced antibacterial activity against Bacillus subtilis ATCC 21216 at 2 times MIC after 24 hrs by two-fold serial dilution method; format: functional
Bacillus [30] = experiment: Potentiation of chloromycin-induced antibacterial activity against Bacillus proteus ATCC 13315 at 4 times MIC after 24 hrs by two-fold serial dilution method; format: functional
Saccharomyces cerevisiae [31] = experiment: Potentiation of fluconazole-induced antifungal activity against Saccharomyces cerevisiae at 2 times MIC after 24 hrs by two-fold serial dilution method; format: functional
Pseudomonas aeruginosa [32] = experiment: Potentiation of norfloxacin-induced antibacterial activity against Pseudomonas aeruginosa ATCC 27853 at 2 times MIC after 24 hrs by two-fold serial dilution method; format: functional
Micrococcus luteus [33] = experiment: Potentiation of norfloxacin-induced antibacterial activity against Micrococcus luteus ATCC 4698 at MIC after 24 hrs by two-fold serial dilution method; format: functional
Bacillus subtilis [34] = experiment: Potentiation of norfloxacin-induced antibacterial activity against Bacillus subtilis ATCC 21216 at MIC after 24 hrs by two-fold serial dilution method; format: functional

Structure (SMILES): FC(F)(F)c1cc(NCc2nc3ccccc3[nH]2)cc(C(F)(F)F)c1
- Ratio (Staphylococcus aureus [1]): 4
- MIC (Saccharomyces cerevisiae [2]): 2 µg/mL (≈ 5.57 µM)
- MIC (Micrococcus luteus [3]): 8 µg/mL (≈ 22.3 µM)
- MIC (Staphylococcus aureus [4]): 2 µg/mL (≈ 5.57 µM)
- MIC (Candida [5]): 2 µg/mL (≈ 5.57 µM)
- MIC (Candida albicans [6]): 2 µg/mL (≈ 5.57 µM)
- MIC (Salmonella typhi): 2 µg/mL (≈ 5.57 µM)
- Ratio (Escherichia coli [7]): 8
- Ratio (Pseudomonas aeruginosa [8]): 4
- Ratio (Staphylococcus aureus [9]): 4
- MIC (Cyberlindnera jadinii [10]): 8 µg/mL (≈ 22.3 µM)
- MIC (Staphylococcus aureus [11]): 16 µg/mL (≈ 44.5 µM)
- MIC (Escherichia coli [12]): 2 µg/mL (≈ 5.57 µM)
- MIC (Bacillus subtilis [13]): 4 µg/mL (≈ 11.1 µM)
- MIC (Bacillus [14]): 2 µg/mL (≈ 5.57 µM)
- MIC (Aspergillus flavus [15]): 8 µg/mL (≈ 22.3 µM)
- Ratio (Saccharomyces cerevisiae [16]): 8
- Ratio (Candida [17]): 2
- MIC (Pseudomonas aeruginosa [18]): 4 µg/mL (≈ 11.1 µM)

Structure (SMILES): Cl.Cl.Fc1ccc(CN(Cc2nc3ccccc3[nH]2)c2cc(C(F)(F)F)cc(C(F)(F)F)c2)c(F)c1
- fractional inhibitory concentration index (FICI) (Candida [19]): 0.25
- fractional inhibitory concentration index (FICI) (Escherichia coli [20]): 0.375
- MIC (Saccharomyces cerevisiae [2]): 8 µg/mL
- MIC (Micrococcus luteus [3]): 8 µg/mL
- MIC (Staphylococcus aureus [4]): 8 µg/mL
- fractional inhibitory concentration index (FICI) (Bacillus [21]): 0.25
- MIC (Candida [5]): 16 µg/mL
- fractional inhibitory concentration index (FICI) (Escherichia coli [22]): 0.375
- fractional inhibitory concentration index (FICI) (Staphylococcus aureus [23]): 0.25
- fractional inhibitory concentration index (FICI) (Candida albicans [24]): 0.375
- MIC (Candida albicans [6]): 8 µg/mL
- MIC (Salmonella typhi): 16 µg/mL
- MIC (Cyberlindnera jadinii [10]): 16 µg/mL
- MIC (Staphylococcus aureus [11]): 16 µg/mL
- fractional inhibitory concentration index (FICI) (Pseudomonas aeruginosa [25]): 0.375
- MIC (Escherichia coli [12]): 32 µg/mL
- fractional inhibitory concentration index (FICI) (Aspergillus flavus [26]): 0.375
- fractional inhibitory concentration index (FICI) (Cyberlindnera jadinii [27]): 0.375
- MIC (Bacillus subtilis [13]): 8 µg/mL
- fractional inhibitory concentration index (FICI) (Micrococcus luteus [28]): 0.375
- MIC (Bacillus [14]): 16 µg/mL
- MIC (Aspergillus flavus [15]): 8 µg/mL
- fractional inhibitory concentration index (FICI) (Bacillus subtilis [29]): 0.5
- fractional inhibitory concentration index (FICI) (Bacillus [30]): 0.375
- fractional inhibitory concentration index (FICI) (Saccharomyces cerevisiae [31]): 0.375
- fractional inhibitory concentration index (FICI) (Pseudomonas aeruginosa [32]): 0.25
- fractional inhibitory concentration index (FICI) (Micrococcus luteus [33]): 0.25
- fractional inhibitory concentration index (FICI) (Bacillus subtilis [34]): 0.25
- MIC (Pseudomonas aeruginosa [18]): 16 µg/mL
